# Screens: PubChem BioAssay, several laboratories
# Platelet DG rel: modulates dense granule release in human platelets | human platelet-rich plasma, SFLLRN dense granule ATP release, luminescence | inhibition, %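 (compounds screened at 7.5 µM in platelet-rich plasma)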 | 0.22% of 300,000 active | AID 1663;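 active = mean replicate score, as percent of positive control, at or above 50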
# VLA-4 inh: inhibition in a human VLA-4 binding assay; P13612; VLA-4 expressing cells, ligand binding flow cytometry; inhibition, % (about 7 µM as worked out from the volumes in the protocol); 0.2% of 330,000 active; in the data active = inhibition above about 50%
# TAAR1 agonist: agonists of human TAAR1 | Q96RJ0 | CHO RD-HGA16 TAAR1, Fluo-8 calcium fluorescence; vehicle wells 0%, saturating PEA agonist 100% | activation, % at 3 µM | 0.99% of 360,000 active | AID 624467;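 active = activation above the mean activation of all test compounds in the run plus 3 SD, cut at about 38% in these data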
# Target sequence (Q96RJ0 whole entry, looked up): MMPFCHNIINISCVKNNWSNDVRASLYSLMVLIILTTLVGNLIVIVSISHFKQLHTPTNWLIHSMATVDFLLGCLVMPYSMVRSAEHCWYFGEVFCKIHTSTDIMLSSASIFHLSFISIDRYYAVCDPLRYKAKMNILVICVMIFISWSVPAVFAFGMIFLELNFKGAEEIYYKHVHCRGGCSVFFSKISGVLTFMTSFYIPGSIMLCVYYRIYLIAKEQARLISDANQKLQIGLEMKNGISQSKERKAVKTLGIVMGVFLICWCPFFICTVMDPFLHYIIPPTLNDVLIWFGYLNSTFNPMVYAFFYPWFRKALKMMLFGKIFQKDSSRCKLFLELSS
#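 Test system: RD-HGA16 (CHO) cells co-expressing Gα16 and hTAAR1 / Benchmarks: DMSO vehicle as 0%, PEA at EC100 as 100% / Repeats: no replicates (n 1) / Measure: % activation from peak over basal fluorescence ratio, DMSO-to-PEA scaled / Timing: 17-24 h plating, Fluo-8 75 min 37 °C, 30 min RT / Technique: kinetic Fluo-8 calcium fluorescence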
# TAAR1 antag: human TAAR1 antagonism; CHO RD-HGA16 TAAR1, Fluo-8 calcium fluorescence, antagonist; inhibition, % at 3 µM; 1.5% of 360,000 active; AID 624466;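 active = inhibition above a per-plate cutoff, the mean inhibition of test compounds on that plate plus 3 SD, cut at about 49% in these data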
#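 Test system – hTAAR1-expressing CHO RD-HGA16 cells, Gα16-coupled · Reagent – β-PEA at EC80 concentration, post-compound challenge · Compound dosing – 3 µM, single point · Timing – 140 s kinetic read after compound, 140 s after agonist · Detection – Fluo-8 intracellular calcium dye fluorescence, real-time kinetic reads · Control set – DMSO and EC80 PEA controls · Repeats – n of 1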
# Rce1 inh: inhibitors of yeast Ras-converting enzyme | yeast membranes, quenched prenylated peptide cleavage fluorescence | Q03530 | calls only | 0.27% of 290,000 active;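 active = fall in fluorescence gain of 50% or more versus controls, with final raw signal at or below 3038400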
# TAAR1 nonsel count: nonselective antagonism, TAAR1 counter-screen. AID 651780. counterscreen cell line, calcium fluorescence, antagonist mode. inhibition, % at 3 µM. shares compounds with TAAR1 antag. 77% of 2,400 active; in the data active = inhibition above about 22%;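 also: CHO-Ga16 host cells stimulated with ATP at an EC80 level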
# TAAR1 ant conf: confirmation of human TAAR1 antagonists; shares compounds with TAAR1 antag; TAAR1-expressing cells, fluorescence antagonist read-out; inhibition, % at 3 µM; 40% of 2,400 active; in the data active = inhibition above about 49%;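 also: CHO-Ga16 host cells challenged with agonist PEA near its EC80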
# Ga16 nonsel ag: nonselective Ga16 agonist in TAAR1 antagonist counter-screen; shares compounds with TAAR1 antag; Ga16-expressing cells, calcium fluorescence, agonist counterscreen; activation, % at 3 µM; 18% of 2,400 active; AID 651953; in the data active = activation above about 12%
# TAAR1 ag count: TAAR1 agonism, antagonist counter-screen; 2% of 2,400 active; activation, % at 3 µM; shares compounds with TAAR1 antag; hTAAR1 cell line, fluorescence activation, agonist mode; in the data active = activation above about 37%;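 also: CHO cells stably expressing TAAR1 with calcium dye readout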
# A number is an active result; . = inactive; / = no result shown. Compounds with a hit are over-represented: about 2.6% of the library has one in this group of screens.
SMILES,Platelet DG rel,VLA-4 inh,TAAR1 agonist,TAAR1 antag,Rce1 inh,TAAR1 nonsel count,TAAR1 ant conf,Ga16 nonsel ag,TAAR1 ag count
CCNC(=O)C1(C)CCCN(Cc2noc(-c3c(C)noc3C)n2)C1 (stereo not drawn),/,/,.,.,/,/,/,/,/
COc1cccc(NC(=O)CN(C)C(=O)c2cc(-c3ccccc3)nc3ccc(C)cc23)c1,/,/,.,74,/,40,61,.,.
COC(=O)C1=C(C)N(Cc2ccc(C(F)(F)F)cc2)C(=NCc2ccccc2C(F)(F)F)NC1c1cccc(Cl)c1 (stereo not drawn),/,/,.,.,/,/,/,/,/
CCCN(CCC)CCNC(=O)C1CCN(S(=O)(=O)c2cccc3nsnc23)CC1,.,.,.,.,.,/,/,/,/
Cc1cn([C@H]2C[C@H](O)[C@@H](CCC(=O)NC(c3ccccc3)c3ccccc3)O2)c(=O)[nH]c1=O,/,/,.,.,/,/,/,/,/
Cc1nc(-c2cccc(NC(=O)c3ccc(-n4cccn4)cc3)c2)cs1,/,.,.,63,/,22,.,.,.
Cc1ccc(CNC(=O)CC2(CC3=NS(=O)(=O)c4ccccc4N3)CCCC2)cc1,.,.,.,66,.,32,51,.,.
C/C(=N/NC(=O)c1ccccc1O)c1ccc(N2C(=O)C3CCCCC3C2=O)cc1 (stereo not drawn),.,.,.,.,.,/,/,/,/
Cc1ccc(NC(=O)COC(=O)C2CCN(c3ccc(C(F)(F)F)cn3)CC2)cc1,/,.,.,.,/,/,/,/,/
Nc1ncnc2c1ncn2[C@@H]1O[C@H](C(=O)N[C@@H](CCc2ccccc2)C(=O)N2CCN(CC(=O)N3CCCC3)CC2)[C@@H](O)[C@H]1O,/,/,.,.,/,/,/,/,/
CC1Nc2ncnc(N3CCN(c4ccccc4)CC3)c2N(Cc2ccccc2)C1=O (stereo not drawn),.,.,.,50,.,22,.,.,.
COc1ccc(CC(=O)N/N=C/c2ccc(C)s2)cc1,.,.,.,.,.,/,/,/,/
CC(=O)Nc1ccc(S(=O)(=O)N(C)CC(=O)Nc2ccccc2N2CCCC2)cc1,.,.,.,55,.,30,.,.,.
Cc1cccc(OCC(O)CN2CC3(C)CC2CC(C)(C)C3)c1 (stereo not drawn),.,.,.,.,.,/,/,/,/
O=C(NCCO)c1cccc(Nc2nc(-c3ccccc3)c3cc(Cl)ccc3n2)c1,.,.,.,49,.,30,.,.,.
CC(C)CN1CCC(=O)N([C@H](CSc2ccccc2)Cc2ccccc2)CC1,.,.,.,53,.,.,.,.,.
COc1ccc(CN(C)C[C@H]2Oc3c(NC(=O)Nc4ccccc4)cccc3C(=O)N([C@H](C)CO)C[C@@H]2C)cc1,/,.,.,60.9,/,24.7,.,.,.
CC1CN(S(=O)(=O)c2cccc(C(=O)N=c3sccn3C)c2)CC(C)O1 (stereo not drawn),.,.,.,.,.,/,/,/,/
CC(C)(C)OC(=O)N1CCC(NC(=O)c2nc[nH]c2C(=O)NCC(=O)OCc2ccccc2)CC1,.,.,.,70,.,31,59,.,.
COc1ccc(-c2csc(N3CCN(c4cc5c(cc4Cl)nc(-c4ccncc4)n5CCOCCO)CC3)n2)cc1,.,.,.,50,.,34,.,.,.
O=C(CSc1nc(-c2ccccc2)nc2ccc(F)cc12)Nc1cccc(C(=O)O)c1,.,.,.,63,.,31,49,.,.
O=c1[nH]c(CSc2nnc(-c3cccnc3)n2C2CCCCC2)nc2ccccc12,.,.,.,65,.,28,56,.,.
CCNC(=O)c1cc2c(=O)n3cccc(C)c3nc2n(CCc2ccccc2)c1=N,.,.,.,.,.,/,/,/,/
NC(=O)c1nsc(C(=O)N(c2ccccc2)C(C(=O)NCC2CCCO2)c2ccc(F)cc2)c1N (stereo not drawn),.,.,.,51,.,.,.,.,.
Cc1cc(C)c(-c2cc(C(=O)Nc3cc(C)ccc3C)[nH]n2)c(O)c1,.,.,.,.,.,/,/,/,/
CCN=C1SC(C(=O)Nc2cccc(Br)c2)CC(=O)N1CC (stereo not drawn),.,.,.,75,.,37,63,.,.
COc1ccc(/C=N/NC(=O)c2cc3c(ccc4ccccc43)o2)c(OC)c1,.,/,.,63,.,22,.,.,.
COc1ccc(C(=O)O/N=C/c2ccc(S(=O)(=O)c3ccc(Cl)cc3)nc2)cc1,.,.,.,.,.,/,/,/,/
